Laboratory results taken from ChEMBL document CHEMBL1811814, “Synthesis and evaluation of indole, pyrazole, chromone and pyrimidine based conjugates for tumor growth inhibitory activities--development of highly efficacious cytotoxic agents” (Eur J Med Chem, 2010).

Columns and labels:
Assay type in all cases: functional
Set-up in all cases: scale not given: the % may be the effect or the level left
[1] = test system: ACHN; test: Growth inhibition of human ACHN cells assessed tumor cell growth at 10^-5 M
How it was run: (§1)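 NCI 60-human-tumor-cell-line panel screen. Each compound was tested at a single concentration of 10^-5 M, and percent growth of tumor cells was recorded for each cell line. Growth inhibition was expressed from these percent-growth values.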

[2] = test system: NCI-H322M; test: Growth inhibition of human NCI-H322M cells assessed tumor cell growth at 10^-5 M; how it was run: as §1
[3] = test system: SK-MEL-2; test: Growth inhibition of human SK-MEL-2 cells assessed tumor cell growth at 10^-5 M; how it was run: as §1
[4] = test system: OVCAR-8; test: Growth inhibition of human OVCAR8 cells assessed tumor cell growth at 10^-5 M; how it was run: as §1
[5] = test system: SF-268; test: Growth inhibition of human SF268 cells assessed tumor cell growth at 10^-5 M; how it was run: as §1
[6] = test system: LOX IMVI; test: Growth inhibition of human LOXIMVI cells assessed tumor cell growth at 10^-5 M; how it was run: as §1
[7] = test system: U-251; test: Growth inhibition of human U251 cells assessed tumor cell growth at 10^-5 M
How it was run: (§2)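 Single-dose screen at 10^-5 M across the 60 human tumor cell line panel, run to NCI standards. The value is the percent growth of each cell line in the presence of compound. Compounds active at this dose moved on to five-concentration testing (10^-4 to 10^-8 M).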

[8] = test system: OVCAR-4; test: Growth inhibition of human OVCAR4 cells assessed tumor cell growth at 10^-5 M; how it was run: as §1
[9] = test system: UO-31; test: Growth inhibition of human UO31 cells assessed tumor cell growth at 10^-5 M; how it was run: as §2
[10] = test system: A498; test: Growth inhibition of human A498 cells assessed tumor cell growth at 10^-5 M; how it was run: as §1
[11] = test system: SF-539; test: Growth inhibition of human SF539 cells assessed tumor cell growth at 10^-5 M; how it was run: as §1
[12] = test system: A549; test: Growth inhibition of human A549 cells assessed tumor cell growth at 10^-5 M; how it was run: as §1
[13] = test system: TK-10; test: Growth inhibition of human TK10 cells assessed tumor cell growth at 10^-5 M; how it was run: as §2
[14] = test system: SK-MEL-5; test: Growth inhibition of human SK-MEL-5 cells assessed tumor cell growth at 10^-5 M; how it was run: as §1
[15] = test system: SNB-75; test: Growth inhibition of human SNB75 cells assessed tumor cell growth at 10^-5 M; how it was run: as §2
[16] = test system: SK-MEL-28; test: Growth inhibition of human SK-MEL-28 cells assessed tumor cell growth at 10^-5 M; how it was run: as §1
[17] = test system: OVCAR-3; test: Growth inhibition of human OVCAR3 cells assessed tumor cell growth at 10^-5 M; how it was run: as §1
[18] = test system: SNB-19; test: Growth inhibition of human SNB19 cells assessed tumor cell growth at 10^-5 M; how it was run: as §2
[19] = test system: IGROV-1; test: Growth inhibition of human IGROV1 cells assessed tumor cell growth at 10^-5 M; how it was run: as §1
[20] = test system: NCI-H226; test: Growth inhibition of human NCI-H226 cells assessed tumor cell growth at 10^-5 M; how it was run: as §1
[21] = test system: K562; test: Growth inhibition of human K562 cells assessed tumor cell growth at 10^-5 M; how it was run: as §1
[22] = test system: SN12C; test: Growth inhibition of human SN12C cells assessed tumor cell growth at 10^-5 M; how it was run: as §1
[23] = test system: 786-0; test: Growth inhibition of human 786-0 cells assessed tumor cell growth at 10^-5 M; how it was run: as §1
[24] = Growth inhibition of human […] cells assessed tumor cell growth at 10^-5 M; how it was run: as §1
[25] = test system: HOP-62; test: Growth inhibition of human HOP62 cells assessed tumor cell growth at 10^-5 M; how it was run: as §1
[26] = test system: SR; test: Growth inhibition of human SR cells assessed tumor cell growth at 10^-5 M; how it was run: as §2
[27] = test system: MOLT-4; test: Growth inhibition of human MOLT4 cells assessed tumor cell growth at 10^-5 M; how it was run: as §1
[28] = test system: HL-60(TB); test: Growth inhibition of human HL-60(TB) cells assessed tumor cell growth at 10^-5 M
How it was run: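 HL-60(TB), part of the 60-line panel, tested at a single concentration of 10^-5 M. The read-out is percent tumor cell growth relative to untreated growth.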

[29] = test system: UACC-62; test: Growth inhibition of human UACC62 cells assessed tumor cell growth at 10^-5 M; how it was run: as §2
[30] = test system: HCT-15; test: Growth inhibition of human HCT15 cells assessed tumor cell growth at 10^-5 M; how it was run: as §1
[31] = test system: OVCAR-5; test: Growth inhibition of human OVCAR5 cells assessed tumor cell growth at 10^-5 M; how it was run: as §1
[32] = test system: BT-549; test: Growth inhibition of human BT549 cells assessed tumor cell growth at 10^-5 M; how it was run: as §1
[33] = test system: EKVX; test: Growth inhibition of human EKVX cells assessed tumor cell growth at 10^-5 M; how it was run: as §1
[34] = test system: M14; test: Growth inhibition of human M14 cells assessed tumor cell growth at 10^-5 M; how it was run: as §1
[35] = test system: CCRF-CEM; test: Growth inhibition of human CCRF-CEM cells assessed tumor cell growth at 10^-5 M; how it was run: as §1
[36] = test system: HCC 2998; test: Growth inhibition of human HCC2998 cells assessed tumor cell growth at 10^-5 M; how it was run: as §1
[37] = test system: SW-620; test: Growth inhibition of human SW620 cells assessed tumor cell growth at 10^-5 M; how it was run: as §2
[38] = test system: UACC-257; test: Growth inhibition of human UACC257 cells assessed tumor cell growth at 10^-5 M; how it was run: as §2
[39] = test system: MDA-MB-435; test: Growth inhibition of human MDA-MB-435 cells assessed tumor cell growth at 10^-5 M; how it was run: as §1
[40] = test system: MCF7; test: Growth inhibition of human MCF7 cells assessed tumor cell growth at 10^-5 M; how it was run: as §1
[41] = test system: HT-29; test: Growth inhibition of human HT-29 cells assessed tumor cell growth at 10^-5 M; how it was run: as §1
[42] = test system: NCI/ADR-RES; test: Growth inhibition of human NCI/ADR-RES cells assessed tumor cell growth at 10^-5 M; how it was run: as §1
[43] = test system: SF-295; test: Growth inhibition of human SF295 cells assessed tumor cell growth at 10^-5 M; how it was run: as §1
[44] = test system: NCI-H23; test: Growth inhibition of human NCI-H23 cells assessed tumor cell growth at 10^-5 M; how it was run: as §1
[45] = test system: NCI-H460; test: Growth inhibition of human NCI-H460 cells assessed tumor cell growth at 10^-5 M; how it was run: as §1
[46] = test system: RXF 393; test: Growth inhibition of human RXF393 cells assessed tumor cell growth at 10^-5 M; how it was run: as §1
[47] = test system: HOP-92; test: Growth inhibition of human HOP92 cells assessed tumor cell growth at 10^-5 M; how it was run: as §1
[48] = test system: DU-145; test: Growth inhibition of human DU145 cells assessed tumor cell growth at 10^-5 M; how it was run: as §1
[49] = test system: NCI-H522; test: Growth inhibition of human NCI-H522 cells assessed tumor cell growth at 10^-5 M; how it was run: as §1
[50] = test system: CAKI-1; test: Growth inhibition of human Caki1 cells assessed tumor cell growth at 10^-5 M; how it was run: as §1
[51] = test system: COLO 205; test: Growth inhibition of human COLO205 cells assessed tumor cell growth at 10^-5 M; how it was run: as §1
[52] = Growth inhibition of human Hs 578T cells assessed tumor cell growth at 10^-5 M; how it was run: as §1
[53] = test system: Malme-3M; test: Growth inhibition of human MALME-3M cells assessed tumor cell growth at 10^-5 M; how it was run: as §1
[54] = test system: PC-3; test: Growth inhibition of human PC3 cells assessed tumor cell growth at 10^-5 M; how it was run: as §1
[55] = test system: HCT-116; test: Growth inhibition of human HCT116 cells assessed tumor cell growth at 10^-5 M; how it was run: as §1
[56] = test system: T47D; test: Growth inhibition of human T47D cells assessed tumor cell growth at 10^-5 M; how it was run: as §2
[57] = test system: SK-OV-3; test: Growth inhibition of human SKOV3 cells assessed tumor cell growth at 10^-5 M; how it was run: as §1
[58] = test system: MDA-MB-468; test: Growth inhibition of human MDA-MB-468 cells assessed tumor cell growth at 10^-5 M; how it was run: as §1
[59] = test system: MDA-MB-231; test: Growth inhibition of human MDA-MB-231 cells assessed tumor cell growth at 10^-5 M; how it was run: as §1
[60] = test system: KM12; test: Growth inhibition of human KM12 cells assessed tumor cell growth at 10^-5 M; how it was run: as §1

## O=C1C(=Cc2cn(Cc3ccccc3)c3ccccc23)C(=O)N(Cc2ccccc2)C(=O)N1Cc1ccccc1
[1]
  Activity: 86.2%
[2]
  Activity: 105%
[3]
  Activity: 83.9%
[4]
  Activity: 83.5%
[5]
  Activity: 87.5%
[6]
  Activity: 87.1%
[7]
  Activity: 75.6%
[8]
  Activity: 57.3%
[9]
  Activity: 73.3%
[10]
  Activity: -95.7%
[11]
  Activity: 83.5%
[12]
  Activity: 80%
[13]
  Activity: 40.6%
[14]
  Activity: 104.1%
[15]
  Activity: 44.9%
[16]
  Activity: 109.5%
[17]
  Activity: 97.7%
[18]
  Activity: 87.1%
[19]
  Activity: 75.7%
[20]
  Activity: -49.4%
[21]
  Activity: 81.4%
[22]
  Activity: 101.3%
[23]
  Activity: 93.2%
[24]
  Activity: 93.2%
[25]
  Activity: 85.4%
[26]
  Activity: 87.2%
[27]
  Activity: 95.2%
[28]
  Activity: 96.4%
[29]
  Activity: 53.1%
[30]
  Activity: 85.7%
[31]
  Activity: -7.2%
[32]
  Activity: 118.1%
[33]
  Activity: 97.5%
[34]
  Activity: 103.5%
[35]
  Activity: 117.9%
[36]
  Activity: 97.4%
[37]
  Activity: 100.6%
[38]
  Activity: 52.9%
[39]
  Activity: 108.2%
[40]
  Activity: 80.2%
[41]
  Activity: 110.8%
[42]
  Activity: 105.7%
[43]
  Activity: 34.3%
[44]
  Activity: 87.7%
[45]
  Activity: 36%
[46]
  Activity: 57.6%
[47]
  Activity: 90.9%
[48]
  Activity: 110.4%
[49]
  Activity: 87.6%
[50]
  Activity: 94.6%
[51]
  Activity: 26.4%
[52]
  Activity: 90.7%
[53]
  Activity: 104.8%
[54]
  Activity: 90.3%
[55]
  Activity: 76.1%
[56]
  Activity: 51.6%
[57]
  Activity: 47.7%
[58]
  Activity: -71.7%
[59]
  Activity: 89.3%
[60]
  Activity: 100.7%
